pIC50: −log10 of the molar value. Calls of active or inactive are those of the source.
Columns and labels:
[1] = molecular target: T1, Amyloid-beta precursor protein (Homo sapiens, UniProt P05067); test: Inhibition of amyloid beta (1 to 42) fibril formation at 10 uM after 1 hr by ThT spectrofluorometric analysis
In short: (§1)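 ThT diluted to 5 µM in 50 mM glycine buffer was then added. After 10 s of shaking, fluorescence was read at excitation 450 nm and emission 480 nm, as a measure of fibril formation.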

[2] = Cytotoxicity against mouse HT22 cells assessed as viability at 10 uM after 18 hrs by MTT assay; assay type: cell-based, HT-22; conditions: read-out: Activity
In short: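 HT22 murine hippocampal cells were grown in DMEM with 10% FBS at 37 °C, 5% CO2, and plated at 5×10^3 cells/well. They were switched to plain DMEM and serum-starved for 1 h before exposure to compound at 10 µM for 18 h. MTT solution (5 mg/mL) was added for 4 h at 37 °C. Cells were solubilized in 50% DMF/10% SDS (pH 4.7) for 18 h, absorbance was read at 570/630 nm, and % cytotoxicity was calculated.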

[3] = molecular target: T1, Amyloid-beta precursor protein; test: Inhibition of amyloid beta (1 to 42) fibril formation after 1 hr by ThT spectrofluorometric analysis; in short: as §1
[4] = molecular target: T1, Amyloid-beta precursor protein; test: Inhibition of amyloid beta (25 to 35)-induced cell death in mouse HT22 cells at 10 uM after 18 hrs by MTT assay; assay type: cell-based; conditions: HT-22, values are per cent of control
In short: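 HT22 cells were plated at 5×10^3 cells/well, serum-starved in plain DMEM for 1 h, and pretreated with compound for 1 h. Aβ(25–35) was prepared as a 10 mM DMSO stock, diluted 10-fold in PBS, and aggregated for 1 h at room temperature. It was then added at a final 25 µM, and cells were incubated for 18 h. Viability was measured by MTT (4 h), then solubilization in DMF/SDS and absorbance at 570/630 nm.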

Mus musculus [5] = test: Antialzheimer activity in ICR mouse assessed as reduction in amyloid beta (1 to 42)-induced spontaneous memory loss at 100 mg/kg, po measured after 2 days by object recognition task relative to control; assay type: functional; set-up: scale not given: the % may be the effect or the level left
In short: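 Male ICR mice received ICV pre-aggregated Aβ(1–42) at 10 nM (50 µL, 2.4 mm depth at bregma), then compound at 100 mg/kg po once daily. Object recognition ran on days 2–3. Exploration was counted as the nose directed at an object within 2 cm and/or touching it, and objects were cleaned to avoid olfactory cues. Preference index = exploration time for new object / total exploration time. n = 10, mean ± SEM.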

Mus musculus [6] = test: Antialzheimer activity in ICR mouse assessed as increase in amyloid beta (1 to 42)-induced step-through latency at 100 mg/kg, po measured after 3 days by passive avoidance test; assay type: functional
In short: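 Male ICR mice got 50 µL of pre-aggregated Aβ(1–42) by ICV injection at 2.4 mm depth at bregma. The peptide was a 250 µM DMSO stock diluted in PBS to 10 nM and aggregated at 37 °C for 4 days. Oral compound was given at 100 mg/kg once daily, with testing on days 3–4. Training used a 0.25 mA, 3 s shock; step-through latency into the dark compartment was measured 24 h later. n = 10, mean ± SEM, t-test.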

Mus musculus [7] = test: Antialzheimer activity in ICR mouse assessed as reduction in amyloid beta (1 to 42)-induced spontaneous memory loss at 100 mg/kg, po measured after 2 days by Y-maze test; assay type: functional; set-up: scale not given: the % may be the effect or the level left
In short: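 Aβ(1–42) at 10 nM in PBS (from a 250 µM DMSO stock) was aggregated at 37 °C for 6 days, then injected ICV (50 µL, 2.4 mm depth at bregma) into male ICR mice. Compound was given at 100 mg/kg po once daily, and the Y-maze test was on day 2. Each mouse explored a three-arm maze freely for 8 min. An entry counted when all four limbs were in an arm; spontaneous alternation was scored as three consecutive different-arm entries. n = 10, mean ± SEM.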

[8] = molecular target: T1, Amyloid-beta precursor protein; test: Inhibition of amyloid beta (1 to 42) aggregation at 2 uM after 2 hrs by SDS-PAGE and PICUP technique
In short: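 Aβ(1–42) was monomerized in HFIP (0.5 mM), dried, and redissolved in DMSO. It was incubated at 25 µM final in PBS (pH 7.3) with compound at 2 µM final for 2 h at 37 °C. Samples were photo-cross-linked (PICUP) with ammonium persulfate and Ru(bpy)3Cl2 using three 1 s irradiations, quenched, and boiled. Products were resolved on a 10–20% tris-tricine gel and silver-stained.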

Mus musculus [9] = test: Antialzheimer activity in amyloid beta (1 to 42)-challenged ICR mouse assessed as decrease in escape latency at 100 mg/kg, po measured after 7 days by water maze test; assay type: functional, organism-based; set-up: dose 100 mg/kg
In short: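 Male ICR mice were injected ICV with 50 µL of pre-aggregated Aβ(1–42) at 10 nM. Compound was then supplied for 7 days in pellet feed, each pellet containing 3 mg. Water maze training ran on days 3–7, and escape latency was recorded across training sessions. n = 10, mean ± SEM.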

[10] = molecular target: T1, Amyloid-beta precursor protein; test: Viability of cells treated with amyloid beta (25 to 35) in mouse HT22 cells at 25 uM after 18 hrs by MTT assay; conditions: HT-22
Mus musculus [11] = test: Antialzheimer activity in po dosed ICR mouse assessed as reduction in amyloid beta (1 to 42)-induced spontaneous memory loss measured after 2 days by Y-maze test; assay type: functional, organism-based
In short: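 Male ICR mice were injected ICV with 50 µL of Aβ(1–42) (10 nM, aggregated at 37 °C for 6 days). Various oral doses in the 50–200 mg/kg range followed, once daily. On day 2, each mouse moved freely in a three-arm Y-maze for 8 min. An arm entry required all four limbs inside, and spontaneous alternation was derived from the entry sequence. n = 10, mean ± SEM, t-test.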

Mus musculus [12] = test: Antialzheimer activity in po dosed ICR mouse assessed as increase in amyloid beta (1 to 42)-induced step-through latency measured after 3 days by passive avoidance test; assay type: functional, organism-based
In short: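 Male ICR mice received 50 µL of 10 nM Aβ(1–42) ICV at 2.4 mm depth at bregma, after pre-aggregation at 37 °C for 4 days. Oral doses were varied over 50–200 mg/kg, given once daily. Passive avoidance ran on days 3–4 with a 0.25 mA, 3 s training shock. Step-through latency to enter the dark compartment was recorded 24 h after training. n = 10, mean ± SEM, t-test.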

Mus musculus [13] = test: Antialzheimer activity in po dosed ICR mouse assessed as reduction in amyloid beta (1 to 42)-induced spontaneous memory loss measured after 2 days by object recognition task relative to control; assay type: functional, organism-based
In short: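 ICV pre-aggregated Aβ(1–42) (10 nM, 50 µL) was given to male ICR mice, followed by once-daily oral doses in the 50–200 mg/kg series. The object recognition task ran on days 2–3. Exploration was defined as nose within 2 cm of and/or touching an object. Preference index = new-object exploration time / total exploration time. n = 10, mean ± SEM, t-test.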

T1 sequence (P05067 whole entry): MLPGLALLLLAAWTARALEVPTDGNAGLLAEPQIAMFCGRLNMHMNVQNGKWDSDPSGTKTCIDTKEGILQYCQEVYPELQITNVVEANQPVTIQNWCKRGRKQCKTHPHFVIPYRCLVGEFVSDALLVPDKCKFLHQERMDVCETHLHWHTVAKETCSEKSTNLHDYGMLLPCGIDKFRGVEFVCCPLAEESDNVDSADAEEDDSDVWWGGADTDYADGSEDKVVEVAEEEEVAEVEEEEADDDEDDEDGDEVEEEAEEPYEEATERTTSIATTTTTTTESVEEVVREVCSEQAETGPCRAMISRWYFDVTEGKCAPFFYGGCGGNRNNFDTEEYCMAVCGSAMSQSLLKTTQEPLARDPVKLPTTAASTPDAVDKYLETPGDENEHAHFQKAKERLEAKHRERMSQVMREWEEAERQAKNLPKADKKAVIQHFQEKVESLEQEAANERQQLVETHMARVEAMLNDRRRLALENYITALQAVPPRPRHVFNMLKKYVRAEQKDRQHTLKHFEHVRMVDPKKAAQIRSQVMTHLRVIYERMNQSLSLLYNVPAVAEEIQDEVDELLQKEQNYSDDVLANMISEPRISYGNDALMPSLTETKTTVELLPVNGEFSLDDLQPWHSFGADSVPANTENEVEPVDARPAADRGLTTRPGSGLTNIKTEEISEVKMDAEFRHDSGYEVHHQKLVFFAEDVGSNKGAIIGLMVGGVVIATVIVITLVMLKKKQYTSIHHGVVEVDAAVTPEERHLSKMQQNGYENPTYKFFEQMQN

inhibition [1] [%]	Compound	viability at 18 h, 10 µM [2] [%]	other results
79	COc1cc(/C=C/c2cc(O)cc(/C=C/c3ccc(O)c(OC)c3)c2)ccc1O	80.9	–
84.5	COc1ccc(/C=C/c2cc(O)cc(/C=C/c3ccc(OC)c(O)c3)c2)cc1O	73.5	pIC50 [3]: 5.80
80.7	Oc1ccc(/C=C/c2cc(O)cc(/C=C/c3ccc(O)cc3)c2)cc1	37.4	pIC50 [3]: 5.80
67.4	COc1nc(/C=C/c2ccc(O)cc2)cc(/C=C/c2ccc(O)cc2)n1	101	–
19.8	C(=C\c1cccc(/C=C/c2ccccc2)c1)/c1ccccc1	–	–
–	COc1nc(/C=C/c2cccc(O)c2)cc(/C=C/c2cccc(O)c2)n1	45.9	–
74.1	COc1nc(/C=C/c2ccc(O)c(N(C)C)c2)cc(/C=C/c2ccc(O)c(N(C)C)c2)n1	96.6	viability, % of control [4]: 59%
90.4	COc1nc(/C=C/c2ccc(N(C)C)c(O)c2)cc(/C=C/c2ccc(N(C)C)c(O)c2)n1	101	pIC50 [3]: 6.10; viability, % of control [4]: 67.4%
78.6	CSc1nc(/C=C/c2ccc(O)c(N(C)C)c2)cc(/C=C/c2ccc(O)c(N(C)C)c2)n1	77.3	–
79.3	COc1cc(/C=C/c2cc(/C=C/c3ccc(O)c(OC)c3)ncn2)ccc1O	216	pIC50 [3]: 5.49; Activity (Mus musculus [5]): 13%; Time (Mus musculus [6]): 118 s; Activity (Mus musculus [7]): 67%; inhibition [8]: Active; viability, % of control [4]: 103%; Activity (Mus musculus [9]): Active
58.4	Oc1ccc(/C=C/c2cccc(/C=C/c3ccc(O)cc3)c2)cc1	102	–
47.4	C(=C\c1cc(/C=C/c2ccccc2)ncn1)/c1ccccc1	–	–
56	CN(C)c1ccc(/C=C/c2cccc(/C=C/c3ccc(N(C)C)c(O)c3)c2)cc1O	101	–
83.5	CN(C)c1cc(/C=C/c2cc(/C=C/c3ccc(O)c(N(C)C)c3)ncn2)ccc1O	146	pIC50 [3]: 5.43; Activity (Mus musculus [5]): inactive; Time (Mus musculus [6]): 118 s; Activity (Mus musculus [7]): 67%; inhibition [8]: Active; viability, % of control [4]: 85.3%; Activity (Mus musculus [9]): Active
67.9	COc1ccc(/C=C/c2cccc(/C=C/c3ccc(OC)c(O)c3)c2)cc1O	69.5	–
83.3	CN(C)c1ccc(/C=C/c2cc(O)cc(/C=C/c3ccc(N(C)C)c(O)c3)c2)cc1O	64.4	pIC50 [3]: 5.48
11.6	CSc1nc(/C=C/c2ccccc2)cc(/C=C/c2ccccc2)n1	–	–
71.5	COc1cc(/C=C/c2cccc(/C=C/c3ccc(O)c(OC)c3)c2)ccc1O	74.8	–

inhibition [1] [%]	Compound	viability at 18 h, 10 µM [2] [%]	other results
75.2	COc1ccc(/C=C/c2cc(/C=C/c3ccc(OC)c(O)c3)nc(SC)n2)cc1O	78.8	–
–	H-GSNKGAIIGLC-OH	–	viability [10]: 56%
–	Oc1cccc(/C=C/c2cccc(/C=C/c3cccc(O)c3)c2)c1	47	–
88.8	CSc1nc(/C=C/c2ccc(N(C)C)c(O)c2)cc(/C=C/c2ccc(N(C)C)c(O)c2)n1	85.3	pIC50 [3]: 5.96
55	COc1nc(/C=C/c2ccc(OC)c(O)c2)cc(/C=C/c2ccc(OC)c(O)c2)n1	98.4	–
67.4	CSc1nc(/C=C/c2ccc(O)cc2)cc(/C=C/c2ccc(O)cc2)n1	65.3	–
7.1	Oc1cccc(/C=C/c2cc(O)cc(/C=C/c3cccc(O)c3)c2)c1	59.2	–
18.8	COc1nc(/C=C/c2ccccc2)cc(/C=C/c2ccccc2)n1	–	–
64.3	Oc1ccc(/C=C/c2cc(/C=C/c3ccc(O)cc3)ncn2)cc1	104	–
19.8	Oc1cc(/C=C/c2ccccc2)cc(/C=C/c2ccccc2)c1	–	–
93.7	CN(C)c1ccc(/C=C/c2cc(/C=C/c3ccc(N(C)C)c(O)c3)ncn2)cc1O	133	pIC50 [3]: 5.47; Activity (Mus musculus [5]): 7%; Time (Mus musculus [6]): 118 s; Activity (Mus musculus [7]): 67%; inhibition [8]: Active; viability, % of control [4]: 76.6%; Activity (Mus musculus [9]): Active
–	CSc1nc(/C=C/c2cccc(O)c2)cc(/C=C/c2cccc(O)c2)n1	43.7	–
68	COc1nc(/C=C/c2ccc(O)c(OC)c2)cc(/C=C/c2ccc(O)c(OC)c2)n1	75.2	–
14.1	Oc1cccc(/C=C/c2cc(/C=C/c3cccc(O)c3)ncn2)c1	142	–
63.9	CN(C)c1cc(/C=C/c2cccc(/C=C/c3ccc(O)c(N(C)C)c3)c2)ccc1O	95.7	–
74.2	CN(C)c1cc(/C=C/c2cc(O)cc(/C=C/c3ccc(O)c(N(C)C)c3)c2)ccc1O	66	–
67.6	COc1cc(/C=C/c2cc(/C=C/c3ccc(O)c(OC)c3)nc(SC)n2)ccc1O	79	–
80.9	COc1ccc(/C=C/c2cc(/C=C/c3ccc(OC)c(O)c3)ncn2)cc1O	136	pIC50 [3]: 5.68; Activity (Mus musculus [11]): Dose-dependent effect; Activity (Mus musculus [5]): 7%; Activity (Mus musculus [12]): Dose-dependent effect; Time (Mus musculus [6]): 144 s; Activity (Mus musculus [13]): Dose-dependent effect; Activity (Mus musculus [7]): 72%; inhibition [8]: Active; viability, % of control [4]: 91.8%; Activity (Mus musculus [9]): Active
